According to ChEMBL document CHEMBL1157691, “Synthesis and antiproliferative evaluations of certain 2-phenylvinylquinoline (2-styrylquinoline) and 2-furanylvinylquinoline derivatives” (Bioorg Med Chem, 2010):

test system: MCF7; assay: Antiproliferative activity against human MCF7 cells assessed as cell survival at 4 ug/mL after 72 hrs by MTS assay relative to control; format: functional; details: MCF7, 72 h, read-out: Survival
Summary of the method: (§1)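 Log-phase cells seeded at 5000 cells/mL/well in 24-well format. They were then exposed to test agents at a single concentration of 4.0 μg/mL for 72 h. Growth and viability were read by MTS assay.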

Q: With `CC(=O)c1ccc(Nc2cc(/C=C/c3ccccc3)nc3ccccc23)cc1` as the compound, how does the viability at 4 µg/mL read?
A: 83%

Q: For `CO/N=C(/C)c1ccc(Nc2cc(/C=C/c3ccccc3)nc3c(OC)cccc23)cc1`, which viability at 4 µg/mL is on record?
A: 97%

Q: Which viability at 4 µg/mL does the source give for `C/C(=N\O)c1ccc(Nc2cc(/C=C/c3ccc([N+](=O)[O-])o3)nc3ccccc23)cc1` here?
A: < 20%

Q: For `N#Cc1ccc(/C=C/c2ccc3cccc(O)c3n2)cc1`, which viability at 4 µg/mL is on record?
A: 107%

Q: Which viability at 4 µg/mL does the source give for `COc1cccc2c(Cl)cc(/C=C/c3ccccc3)nc12` here?
A: 99%

Q: Which viability at 4 µg/mL does the source give for `CO/N=C(\C)c1ccc(Nc2cc(/C=C/c3ccc([N+](=O)[O-])o3)nc3ccccc23)cc1` here?
A: < 20%

Q: Which viability at 4 µg/mL does the source give for `Oc1ccc(/C=C/c2ccc3cccc(O)c3n2)cc1` here?
A: 108%

Q: Which viability at 4 µg/mL does the source give for `COc1cccc2c(O)cc(/C=C/c3ccccc3)nc12` here?
A: 104%

Q: For `Oc1cccc2ccc(/C=C/c3ccco3)nc12`, which viability at 4 µg/mL is on record?
A: 110%

Q: With `Oc1cccc2ccc(/C=C/c3ccc(F)cc3)nc12` as the compound, how does the viability at 4 µg/mL read?
A: 103%

Q: For `COc1cccc2c(Nc3ccc(C(C)=O)cc3)cc(/C=C/c3ccccc3)nc12`, which viability at 4 µg/mL is on record?
A: 95%

Q: Which viability at 4 µg/mL does the source give for `Oc1cccc(/C=C/c2ccc3cccc(O)c3n2)c1O` here?
A: 95%

Q: With `C/C(=N/O)c1ccc(Nc2cc(/C=C/c3ccccc3)nc3ccccc23)cc1` as the compound, how does the viability at 4 µg/mL read?
A: 54%

Q: For `Oc1cc(/C=C/c2ccccc2)nc2ccccc12`, which viability at 4 µg/mL is on record?
A: 119%

Q: For `Oc1cccc2ccc(/C=C/c3ccccc3)nc12`, which viability at 4 µg/mL is on record?
A: 110%

Q: With `CC(=O)c1ccc(Nc2cc(/C=C/c3ccc([N+](=O)[O-])o3)nc3ccccc23)cc1` as the compound, how does the viability at 4 µg/mL read?
A: < 20%

Q: With `Oc1cccc2ccc(/C=C/c3cccnc3)nc12` as the compound, how does the viability at 4 µg/mL read?
A: 115%

Q: Which viability at 4 µg/mL does the source give for `CO/N=C(/C)c1ccc(Nc2cc(/C=C/c3ccccc3)nc3ccccc23)cc1` here?
A: 108%

Q: For `COc1cccc2c(Nc3ccc(/C(C)=N\O)cc3)cc(/C=C/c3ccccc3)nc12`, which viability at 4 µg/mL is on record?
A: 40%

Q: With `O=[N+]([O-])c1ccc(/C=C/c2ccc3cccc(O)c3n2)cc1` as the compound, how does the viability at 4 µg/mL read?
A: 89%

Q: Which viability at 4 µg/mL does the source give for `Clc1cc(/C=C/c2ccccc2)nc2ccccc12` here?
A: 120%

test system: NCI-H460; assay: Antiproliferative activity against human NCI-H460 cells assessed as cell survival at 4 ug/mL after 72 hrs by MTS assay relative to control; format: functional; details: NCI-H460, 72 h, read-out: Survival; summary of the method: as §1

Q: With `CC(=O)c1ccc(Nc2cc(/C=C/c3ccccc3)nc3ccccc23)cc1` as the compound, how does the viability at 4 µg/mL read?
A: 52%

Q: With `CO/N=C(/C)c1ccc(Nc2cc(/C=C/c3ccccc3)nc3c(OC)cccc23)cc1` as the compound, how does the viability at 4 µg/mL read?
A: 87%

Q: For `C/C(=N\O)c1ccc(Nc2cc(/C=C/c3ccc([N+](=O)[O-])o3)nc3ccccc23)cc1`, which viability at 4 µg/mL is on record?
A: < 20%

Q: With `N#Cc1ccc(/C=C/c2ccc3cccc(O)c3n2)cc1` as the compound, how does the viability at 4 µg/mL read?
A: 66%

Q: With `COc1cccc2c(Cl)cc(/C=C/c3ccccc3)nc12` as the compound, how does the viability at 4 µg/mL read?
A: 109%

Q: Which viability at 4 µg/mL does the source give for `CO/N=C(\C)c1ccc(Nc2cc(/C=C/c3ccc([N+](=O)[O-])o3)nc3ccccc23)cc1` here?
A: < 20%

Q: Which viability at 4 µg/mL does the source give for `Oc1ccc(/C=C/c2ccc3cccc(O)c3n2)cc1` here?
A: 52%

Q: With `COc1cccc2c(O)cc(/C=C/c3ccccc3)nc12` as the compound, how does the viability at 4 µg/mL read?
A: 111%

Q: For `Oc1cccc2ccc(/C=C/c3ccco3)nc12`, which viability at 4 µg/mL is on record?
A: 70%

Q: With `Oc1cccc2ccc(/C=C/c3ccc(F)cc3)nc12` as the compound, how does the viability at 4 µg/mL read?
A: 66%

Q: Which viability at 4 µg/mL does the source give for `COc1cccc2c(Nc3ccc(C(C)=O)cc3)cc(/C=C/c3ccccc3)nc12` here?
A: 75%

Q: Which viability at 4 µg/mL does the source give for `Oc1cccc(/C=C/c2ccc3cccc(O)c3n2)c1O` here?
A: 53%

Q: Which viability at 4 µg/mL does the source give for `C/C(=N/O)c1ccc(Nc2cc(/C=C/c3ccccc3)nc3ccccc23)cc1` here?
A: 67%

Q: Which viability at 4 µg/mL does the source give for `Oc1cc(/C=C/c2ccccc2)nc2ccccc12` here?
A: 118%

Q: Which viability at 4 µg/mL does the source give for `Oc1cccc2ccc(/C=C/c3ccccc3)nc12` here?
A: 55%

Q: With `CC(=O)c1ccc(Nc2cc(/C=C/c3ccc([N+](=O)[O-])o3)nc3ccccc23)cc1` as the compound, how does the viability at 4 µg/mL read?
A: < 20%

Q: For `Oc1cccc2ccc(/C=C/c3cccnc3)nc12`, which viability at 4 µg/mL is on record?
A: 63%

Q: For `CO/N=C(/C)c1ccc(Nc2cc(/C=C/c3ccccc3)nc3ccccc23)cc1`, which viability at 4 µg/mL is on record?
A: 79%

Q: With `COc1cccc2c(Nc3ccc(/C(C)=N\O)cc3)cc(/C=C/c3ccccc3)nc12` as the compound, how does the viability at 4 µg/mL read?
A: < 20%

Q: With `O=[N+]([O-])c1ccc(/C=C/c2ccc3cccc(O)c3n2)cc1` as the compound, how does the viability at 4 µg/mL read?
A: 52%

Q: For `Clc1cc(/C=C/c2ccccc2)nc2ccccc12`, which viability at 4 µg/mL is on record?
A: 109%

test system: MCF7; assay: Antiproliferative activity against human MCF7 cells after 48 hrs by ATPlite assay; format: functional, cell-based; details: MCF7, 48 h

Q: Which IC50 does the source give for `C/C(=N\O)c1ccc(Nc2cc(/C=C/c3ccc([N+](=O)[O-])o3)nc3ccccc23)cc1` here?
A: 0.25 µM

Q: With `CO/N=C(\C)c1ccc(Nc2cc(/C=C/c3ccc([N+](=O)[O-])o3)nc3ccccc23)cc1` as the compound, how does the IC50 read?
A: 0.4 µM

Q: Which IC50 does the source give for `CC(=O)c1ccc(Nc2cc(/C=C/c3ccc([N+](=O)[O-])o3)nc3ccccc23)cc1` here?
A: 0.43 µM

test system: PC-3; assay: Antiproliferative activity against human PC3 cells after 48 hrs by ATPlite assay; format: functional, cell-based; details: PC-3, 48 h

Q: Which IC50 does the source give for `C/C(=N\O)c1ccc(Nc2cc(/C=C/c3ccc([N+](=O)[O-])o3)nc3ccccc23)cc1` here?
A: 0.19 µM

Q: For `CO/N=C(\C)c1ccc(Nc2cc(/C=C/c3ccc([N+](=O)[O-])o3)nc3ccccc23)cc1`, which IC50 is on record?
A: 0.52 µM

Q: With `CC(=O)c1ccc(Nc2cc(/C=C/c3ccc([N+](=O)[O-])o3)nc3ccccc23)cc1` as the compound, how does the IC50 read?
A: 0.45 µM

test system: LNCaP; assay: Antiproliferative activity against human LNCAP cells after 48 hrs by ATPlite assay; format: functional, cell-based; details: not given

Q: For `C/C(=N\O)c1ccc(Nc2cc(/C=C/c3ccc([N+](=O)[O-])o3)nc3ccccc23)cc1`, which IC50 is on record?
A: 0.95 µM

Q: For `CO/N=C(\C)c1ccc(Nc2cc(/C=C/c3ccc([N+](=O)[O-])o3)nc3ccccc23)cc1`, which IC50 is on record?
A: 1.04 µM

Q: With `CC(=O)c1ccc(Nc2cc(/C=C/c3ccc([N+](=O)[O-])o3)nc3ccccc23)cc1` as the compound, how does the IC50 read?
A: 4.12 µM

test system: not listed separately; assay: Growth inhibition of human NCI60 cells; format: functional; details: not given

Q: With `COc1cc(NS(C)(=O)=O)ccc1Nc1c2ccccc2nc2ccccc12` [AMSACRINE] as the compound, how does the GI50 read?
A: 0.44 µM

Q: With `COc1cccc2c1C(=O)c1c(O)c3c(c(O)c1C2=O)C[C@@](O)(C(C)=O)C[C@@H]3O[C@H]1C[C@H](N)[C@H](O)[C@H](C)O1` [DAUNORUBICIN] as the compound, how does the GI50 read?
A: 0.044 µM

Q: Which GI50 does the source give for `CC(=O)c1ccc(Nc2c3ccccc3nc3occc23)cc1` here?
A: 0.025 µM

test system: SF-268; assay: Antiproliferative activity against human SF268 cells assessed as cell survival at 4 ug/mL after 72 hrs by MTS assay relative to control; format: functional; details: SF-268, 72 h, read-out: Survival; summary of the method: as §1

Q: For `CC(=O)c1ccc(Nc2cc(/C=C/c3ccccc3)nc3ccccc23)cc1`, which viability at 4 µg/mL is on record?
A: 107%

Q: With `CO/N=C(/C)c1ccc(Nc2cc(/C=C/c3ccccc3)nc3c(OC)cccc23)cc1` as the compound, how does the viability at 4 µg/mL read?
A: 97%

Q: Which viability at 4 µg/mL does the source give for `C/C(=N\O)c1ccc(Nc2cc(/C=C/c3ccc([N+](=O)[O-])o3)nc3ccccc23)cc1` here?
A: < 20%

Q: For `N#Cc1ccc(/C=C/c2ccc3cccc(O)c3n2)cc1`, which viability at 4 µg/mL is on record?
A: 90%

Q: Which viability at 4 µg/mL does the source give for `COc1cccc2c(Cl)cc(/C=C/c3ccccc3)nc12` here?
A: 81%

Q: With `CO/N=C(\C)c1ccc(Nc2cc(/C=C/c3ccc([N+](=O)[O-])o3)nc3ccccc23)cc1` as the compound, how does the viability at 4 µg/mL read?
A: < 20%

Q: For `Oc1ccc(/C=C/c2ccc3cccc(O)c3n2)cc1`, which viability at 4 µg/mL is on record?
A: 78%

Q: Which viability at 4 µg/mL does the source give for `COc1cccc2c(O)cc(/C=C/c3ccccc3)nc12` here?
A: 119%

Q: Which viability at 4 µg/mL does the source give for `Oc1cccc2ccc(/C=C/c3ccco3)nc12` here?
A: 76%

Q: Which viability at 4 µg/mL does the source give for `Oc1cccc2ccc(/C=C/c3ccc(F)cc3)nc12` here?
A: 82%

Q: For `COc1cccc2c(Nc3ccc(C(C)=O)cc3)cc(/C=C/c3ccccc3)nc12`, which viability at 4 µg/mL is on record?
A: 114%

Q: With `Oc1cccc(/C=C/c2ccc3cccc(O)c3n2)c1O` as the compound, how does the viability at 4 µg/mL read?
A: 52%

Q: With `C/C(=N/O)c1ccc(Nc2cc(/C=C/c3ccccc3)nc3ccccc23)cc1` as the compound, how does the viability at 4 µg/mL read?
A: 90%

Q: Which viability at 4 µg/mL does the source give for `Oc1cc(/C=C/c2ccccc2)nc2ccccc12` here?
A: 120%

Q: For `Oc1cccc2ccc(/C=C/c3ccccc3)nc12`, which viability at 4 µg/mL is on record?
A: 72%

Q: For `CC(=O)c1ccc(Nc2cc(/C=C/c3ccc([N+](=O)[O-])o3)nc3ccccc23)cc1`, which viability at 4 µg/mL is on record?
A: < 20%

Q: With `Oc1cccc2ccc(/C=C/c3cccnc3)nc12` as the compound, how does the viability at 4 µg/mL read?
A: 89%

Q: For `CO/N=C(/C)c1ccc(Nc2cc(/C=C/c3ccccc3)nc3ccccc23)cc1`, which viability at 4 µg/mL is on record?
A: 112%

Q: For `COc1cccc2c(Nc3ccc(/C(C)=N\O)cc3)cc(/C=C/c3ccccc3)nc12`, which viability at 4 µg/mL is on record?
A: 63%

Q: For `O=[N+]([O-])c1ccc(/C=C/c2ccc3cccc(O)c3n2)cc1`, which viability at 4 µg/mL is on record?
A: 77%

Q: For `Clc1cc(/C=C/c2ccccc2)nc2ccccc12`, which viability at 4 µg/mL is on record?
A: 118%
